In brackets after ≈: the same amount, converted by molar mass.
Columns and labels:
[1] = Inhibition of TNKS in human SW480 cells assessed as degradation of total pool of beta-catenin after 40 to 48 hrs; type: cell-based
How it was run: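 SW480 cells were seeded at 10 000/well in MEMα with 10% HI FBS, GlutaMAX, pyruvate and 10 mM HEPES. They were treated with a 10-point, 3-fold dilution series at 0.1% final DMSO for 40–48 h at 37 °C, then lysed. Total β-catenin was measured by MSD sandwich immunoassay (polyclonal capture, SULFO-TAG mAb detection).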

[2] = Intrinsic clearance in rat liver microsomes at 1 uM after 30 mins; type: ADME; settings: read-out: CLH
How it was run: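 Substrate depletion in rat liver microsomes: 0.25 mg protein/mL, 1 mM NADPH and 2 mM MgCl2 in 50 mM potassium phosphate, pH 7.4, prewarmed to 37 °C. Test compound was added to a final 1 μM, and parent loss was measured after 30 min at 37 °C.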

[3] = Half life in CD-1 mouse plasma at 1 uM by LC-MS/MS analysis; type: ADME, cell-free
How it was run: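 Lithium-heparinized CD-1 mouse plasma was spiked with 1 μM substrate and incubated at 37 °C for 3 h, sampling at 0, 0.167, 1, 2 and 3 h (n = 2). Samples underwent acetonitrile protein precipitation with tolbutamide as internal standard. Analysis was by reversed-phase UPLC-ESI-MS/MS in MRM mode.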

[4] = Solubility in fasted state simulated intestinal fluid at pH 6.8; type: ADME
[5] = Inhibition of TNKS in human SW480 cells assessed as accumulation of axin-2 into cytoplasmic foci after 24 hrs by Hoechst dye-based assay; settings: SW480, 24 h
[6] = target: T1, Poly [ADP-ribose] polymerase tankyrase-1 (Homo sapiens, UniProt O95271); test: Inhibition of 6x-His-tagged TNKS1 (unknown origin) after 60 mins
T1 sequence (O95271 whole entry): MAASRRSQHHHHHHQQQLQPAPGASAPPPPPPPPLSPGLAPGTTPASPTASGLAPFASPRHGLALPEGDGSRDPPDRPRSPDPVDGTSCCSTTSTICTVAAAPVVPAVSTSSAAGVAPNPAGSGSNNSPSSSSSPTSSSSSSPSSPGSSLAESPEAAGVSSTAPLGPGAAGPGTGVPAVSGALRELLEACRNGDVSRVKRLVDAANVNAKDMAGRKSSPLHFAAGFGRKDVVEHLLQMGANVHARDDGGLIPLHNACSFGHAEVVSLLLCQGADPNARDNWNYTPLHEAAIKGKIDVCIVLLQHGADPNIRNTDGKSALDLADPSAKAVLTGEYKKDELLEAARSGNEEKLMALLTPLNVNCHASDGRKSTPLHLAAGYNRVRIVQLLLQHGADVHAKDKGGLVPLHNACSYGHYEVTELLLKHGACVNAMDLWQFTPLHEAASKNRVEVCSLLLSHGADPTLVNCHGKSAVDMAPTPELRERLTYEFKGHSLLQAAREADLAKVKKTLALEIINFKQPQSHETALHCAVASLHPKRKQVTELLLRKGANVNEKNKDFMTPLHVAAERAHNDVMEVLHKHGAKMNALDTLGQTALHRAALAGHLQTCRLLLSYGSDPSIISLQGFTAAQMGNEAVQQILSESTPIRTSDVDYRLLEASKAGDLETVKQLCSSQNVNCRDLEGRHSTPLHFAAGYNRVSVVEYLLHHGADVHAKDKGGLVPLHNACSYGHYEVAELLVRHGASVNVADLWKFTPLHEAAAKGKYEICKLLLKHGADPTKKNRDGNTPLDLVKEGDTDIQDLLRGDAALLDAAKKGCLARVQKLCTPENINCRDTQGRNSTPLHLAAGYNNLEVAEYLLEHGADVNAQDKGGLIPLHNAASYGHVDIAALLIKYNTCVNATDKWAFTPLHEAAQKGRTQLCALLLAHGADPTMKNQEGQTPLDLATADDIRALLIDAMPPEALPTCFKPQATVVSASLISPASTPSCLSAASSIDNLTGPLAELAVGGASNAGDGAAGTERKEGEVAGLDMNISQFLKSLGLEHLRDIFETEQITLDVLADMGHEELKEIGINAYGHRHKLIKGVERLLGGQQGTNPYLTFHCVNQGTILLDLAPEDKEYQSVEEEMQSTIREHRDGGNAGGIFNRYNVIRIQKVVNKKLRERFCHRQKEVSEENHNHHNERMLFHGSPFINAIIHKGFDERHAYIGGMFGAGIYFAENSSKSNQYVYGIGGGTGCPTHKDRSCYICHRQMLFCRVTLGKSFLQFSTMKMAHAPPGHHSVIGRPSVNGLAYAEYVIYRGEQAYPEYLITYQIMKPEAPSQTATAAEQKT

[7] = Fraction unbound in mouse plasma at 5 uM after 5 hrs by equilibrium dialysis method; type: ADME, cell-free
How it was run: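 Mouse plasma was spiked to a final 5 μM and equilibrium-dialyzed against plasma water (ultrafiltrate) for 5 h at 37 °C in a CO2 incubator, using a rapid equilibrium dialysis device. Fraction unbound was determined in duplicate.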

[8] = Tmax in CD-1 mouse at 30 mg/kg, po; type: ADME, organism-based; set-up: dose 30 mg/kg, route oral; settings: in vivo
How it was run: (§1)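 Male CD-1 mice given a single oral dose of 30 mg/kg. Vehicle was 10% Pluronic F68, 30% HPBCD and 60% water, pH adjusted to 10.0 with NaOH for most compounds or to 2.5 with methanesulfonic acid for one. Mean plasma PK parameters were reported.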

[9] = Inhibition of TNKS in human DLD1 cells expressing APC mutant assessed as inhibition of super-Topflash reporter gene transcription after 40 to 48 hrs by dual-glo luciferase reporter gene assay; type: cell-based; settings: DLD-1
How it was run: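 DLD-1 cells carried an 8× TCF-driven firefly luciferase and an EF1a-driven Renilla luciferase, and were seeded at 10 000/well in RPMI with 10% FBS without antibiotics. A 10-point, 3-fold dilution series starting at 10 μM was applied for 40–48 h at 37 °C. Firefly and Renilla activities were read with Dual-Glo reagents.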

[10] = Cmax in CD-1 mouse at 30 mg/kg, po; type: ADME, organism-based; set-up: dose 30 mg/kg, route oral; settings: in vivo; how it was run: as §1
[11] = AUC (0 to infinity) in CD-1 mouse at 30 mg/kg, po; type: ADME, organism-based; set-up: time infinity, dose 30 mg/kg, route oral; settings: plasma; how it was run: as §1
[12] = Half life in rat at 0.5 mg/kg, iv; type: ADME, organism-based; set-up: dose 0.5 mg/kg, route intravenous; settings: in vivo
How it was run: (§2)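 Male rats received a single intravenous dose of 0.5 mg/kg. Mean clearance, steady-state volume of distribution and half-life were reported.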

[13] = Clearance in rat at 0.5 mg/kg, iv; type: ADME, organism-based; set-up: dose 0.5 mg/kg, route intravenous; settings: in vivo; how it was run: as §2
[14] = Volume of distribution at steady state in rat at 0.5 mg/kg, iv; type: ADME, organism-based; set-up: dose 0.5 mg/kg, route intravenous; settings: in vivo, read-out: Vdss; how it was run: as §2

Compound | IC50 [1] [nM] | microsomal CLint at 1 µM [2] [µL/min/mg] | IC50 [6] [nM] | further results
O=C(CCSc1nc2ccccc2c(=O)[nH]1)N[C@H]1CC[C@H](Oc2ccc(F)cc2)CC1 | 16.7 | – | – | –
O=C(CCc1nc2ccccc2c(=O)[nH]1)N[C@H]1CC[C@H](c2nnc(-c3ccccc3)o2)CC1 | 80 | < 14 | – | half-life at 1 µM [3]: > 8.33 h; solubility [4]: 16.2 µg/mL (≈ 36.5 µM); EC50 [5]: 640 nM
O=C(CCc1nc2ccccc2c(=O)[nH]1)Nc1ccc(-c2nc(-c3ccccc3)no2)cc1 | – | – | > 46000 | –
O=C(CCc1nc2ccccc2c(=O)[nH]1)Nc1ccc(-c2csc(-c3ccccc3)n2)cc1 | – | – | > 46000 | –
O=C(CCc1nc2c(c(=O)[nH]1)CCCN2)N[C@H]1CC[C@H](c2nnc(-c3ccccc3)o2)CC1 | 1020 | < 14 | – | –
O=C(CCc1nc2ncccc2c(=O)[nH]1)N[C@H]1CC[C@H](c2nnc(-c3ccccc3)o2)CC1 | 1950 | 24 | – | –
O=C(CCSc1nc2c(c(=O)[nH]1)CCCC2)N[C@H]1CC[C@H](c2nnc(-c3ccccc3)o2)CC1 | 11 | 60 | – | fraction unbound at 5 h, 5 µM [7]: 0.012; Tmax [8]: 3.23 h; IC50 [9]: 1.3 nM; Cmax [10]: 3.6 µM; solubility [4]: 8 µg/mL (≈ 16.7 µM); AUC(0-inf) [11]: 5.3 µM·h; EC50 [5]: 14 nM
COc1ccccc1NS(=O)(=O)c1ccc(NC(=O)CCc2nc3ccccc3c(=O)[nH]2)cc1 | – | – | > 46000 | –
O=C(CCCSc1nc2ccccc2c(=O)[nH]1)N[C@H]1CC[C@H](c2nnc(-c3ccccc3)o2)CC1 | 100 | 159 | – | solubility [4]: 1 µg/mL (≈ 2.04 µM)
O=C(CCSc1nc2ccccc2c(=O)[nH]1)N[C@H]1CC[C@H](Oc2cccc(Cl)c2)CC1 | 120 | – | – | –
Cn1c(-c2ccc(NC(=O)CCc3nc4ccccc4c(=O)[nH]3)cc2)nc2ccccc21 | > 10000 | – | 1090 | half-life at 1 µM [3]: > 8.33 h
O=C(CSc1nc2ccccc2c(=O)[nH]1)N[C@H]1CC[C@H](c2nnc(-c3ccccc3)o2)CC1 | 91 | 20 | – | solubility [4]: 1 µg/mL (≈ 2.17 µM)
O=C(CCc1nc2ccccc2c(=O)[nH]1)Nc1ccc(-c2c[nH]c(-c3ccccc3)n2)cc1 | > 10000 | – | 640 | half-life at 1 µM [3]: 0.883 h
O=C(CCc1nc2ccccc2c(=O)[nH]1)Nc1ccc(-c2nc(-c3ccccc3)c[nH]2)cc1 | – | – | > 46000 | –
O=C(CCc1nc2ccccc2c(=O)[nH]1)Nc1ccc(-c2nnc(-c3ccccc3)o2)cc1 | 410 | – | – | half-life at 1 µM [3]: 2.03 h; EC50 [5]: 2450 nM
O=C(CCSc1nc2ccccc2c(=O)[nH]1)N[C@H]1CC[C@H](Oc2ccncc2)CC1 | 6.9 | – | – | fraction unbound at 5 h, 5 µM [7]: 0.032; half-life [12]: 0.7 h; Tmax [8]: 0.67 h; clearance [13]: 11 mL/min/kg; IC50 [9]: 0.7 nM; Cmax [10]: 7 µM; AUC(0-inf) [11]: 11.5 µM·h; EC50 [5]: 6.8 nM; Vd [14]: 0.4 L/kg

Compound | IC50 [1] [nM] | microsomal CLint at 1 µM [2] [µL/min/mg] | IC50 [6] [nM] | further results
COc1cccc(C)c1NC(=O)c1ccc(NC(=O)CCc2nc3ccccc3c(=O)[nH]2)cc1 | – | – | 1750 | half-life at 1 µM [3]: 4.5 h
COc1ccccc1NC(=O)c1ccc(NC(=O)CCc2nc3ccccc3c(=O)[nH]2)cc1C | 3090 | – | 210 | half-life at 1 µM [3]: 0.717 h
O=C(C[C@H]1CCCN1Cc1nc2ccccc2c(=O)[nH]1)N[C@H]1CC[C@H](c2nnc(-c3ccccc3)o2)CC1 | 500 | > 399 | – | solubility [4]: 42 µg/mL (≈ 81.9 µM)
COc1ccccc1N(C)C(=O)c1ccc(NC(=O)CCc2nc3ccccc3c(=O)[nH]2)cc1 | 5680 | – | 400 | half-life at 1 µM [3]: 0.633 h
O=C(CCSc1nccc(=O)[nH]1)N[C@H]1CC[C@H](c2nnc(-c3ccccc3)o2)CC1 | 2130 | < 14 | – | solubility [4]: 53 µg/mL (≈ 125 µM)
N#Cc1cccc(O[C@H]2CC[C@H](NC(=O)CCSc3nc4ccccc4c(=O)[nH]3)CC2)c1 | 47.8 | – | – | –
O=C(N[C@H]1CC[C@H](c2nnc(-c3ccccc3)o2)CC1)[C@@H]1CCCN(Cc2nc3ccccc3c(=O)[nH]2)C1 | 1170 | 206 | – | solubility [4]: 43 µg/mL (≈ 83.9 µM)
O=C(CCSc1nc2ccccc2c(=O)[nH]1)N[C@H]1CC[C@H](Oc2ccc(Cl)cc2)CC1 | 20 | – | – | –
COc1ccccc1NC(=O)[C@H]1CC[C@@H](NC(=O)CCc2nc3ccccc3c(=O)[nH]2)CC1 | – | – | 7460 | half-life at 1 µM [3]: > 16.7 h
O=C(CCSc1nc2ccccc2c(=O)[nH]1)N[C@H]1CC[C@H](Oc2ccccn2)CC1 | 15.4 | – | – | –
O=C(CCc1nc2ccccc2c(=O)[nH]1)Nc1ccc(-c2nc3ccccc3o2)cc1 | 7720 | – | 860 | –
COc1ccccc1NC(=O)[C@H]1CC[C@H](NC(=O)CCc2nc3ccccc3c(=O)[nH]2)CC1 | 300 | – | 31 | half-life at 1 µM [3]: > 16.7 h
N#Cc1ccc(O[C@H]2CC[C@H](NC(=O)CCSc3nc4ccccc4c(=O)[nH]3)CC2)cc1Cl | 8.1 | – | – | fraction unbound at 5 h, 5 µM [7]: 0.002; Tmax [8]: 1.58 h; IC50 [9]: 1.1 nM; Cmax [10]: 15.1 µM; AUC(0-inf) [11]: 100 µM·h; EC50 [5]: 8.4 nM
O=C(CCCc1nc2ccccc2c(=O)[nH]1)N[C@H]1CC[C@H](c2nnc(-c3ccccc3)o2)CC1 | 17 | 20 | – | solubility [4]: 11 µg/mL (≈ 24 µM)
Cc1ccnc2c(NC(=O)c3ccc(N4C(=O)[C@@H]5[C@H](C4=O)[C@@H]4C=C[C@H]5C4)cc3)cccc12 | – | – | 160 | –
N#Cc1cc(O[C@H]2CC[C@H](NC(=O)CCSc3nc4ccccc4c(=O)[nH]3)CC2)ccc1Cl | 24.2 | – | – | –

— ChEMBL document CHEMBL3108694, “Development of novel dual binders as potent, selective, and orally bioavailable tankyrase inhibitors” (J Med Chem, 2013)
